Measured values: ChEMBL document CHEMBL1125436, “Anthracene-9,10-diones as potential anticancer agents. Synthesis, DNA-binding, and biological studies on a series of 2,6-disubstituted derivatives” (J Med Chem, 1992)

What was measured:
Nucleic Acid [1] = assay: Compound was evaluated for the increase in melting temperature (delta Tm) for calf Thymus DNA on interaction with Ligand at DNAp to ligand ratio 10:1; format: functional; settings: Bos taurus
[2] = Estimated pKa value of the compound; format: physicochemical
Nucleic Acid [3] = assay: Compound was evaluated for the increase in melting temperature (delta Tm) for calf Thymus DNA on interaction with Ligand at DNAp to ligand ratio 40:1; format: functional; settings: Bos taurus
L1210 = assay: In vitro extracellular concentration required to reduce cell population to 50% against L1210 leukemia cells; format: functional, cell-based; settings: Mus musculus
Procedure, shortened: (§1)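 Cells seeded at ca. […] cells mL⁻¹, grown 24 h and counted to confirm log growth, then given compound (acetic acid salt or free base) in aqueous solution. Exposure 2 days for L1210 and Walker 256, 6 days for V79. Surviving cells counted; percent growth inhibition versus untreated controls; value is extracellular concentration giving 50% reduction.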

[4] = In vitro extracellular concentration required to reduce cell population to 50% against Walker 256 (WS) carcinoma cells; format: functional, Rattus norvegicus; procedure, shortened: as §1
[5] = In vitro extracellular concentration required to reduce cell population to 50% against Chinese hamster V79 cells; format: functional, cell-based, Cricetulus griseus; procedure, shortened: as §1
Nucleic Acid [6] = assay: Compound was evaluated for the increase in melting temperature (delta Tm) for calf Thymus DNA on interaction with Ligand at DNAp to ligand ratio 20:1; format: functional; settings: Bos taurus
Nucleic Acid [7] = assay: Increase in Melting temperature (delta Tm) for Micrococcus lysodeikticus DNA on interaction against ligand (mole ratio of 10:1); format: functional; settings: Micrococcus luteus
Procedure, shortened: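 M. lysodeikticus DNA (28% A+T) in HNE buffer pH 7.0, dialysed and centrifuged before use; DNAP 0.10 mM with ligand 0.01 mM (10:1). A260 monitored against temperature; Tm at midpoint of normalized curve, ΔTm versus native DNA; mean of at least three determinations.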

Nucleic Acid [8] = assay: Increase in Melting temperature (delta Tm) for Clostridium perfringens DNA on interaction against ligand (mole ratio of 10:1); format: functional
Procedure, shortened: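 Working DNAP 0.10 mM and ligand 0.01 mM. Absorbance at 260 nm was followed against temperature. Tm was taken at the midpoint of the normalized curve and compared with native DNA; mean of ≥3 determinations.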

Nucleic Acid [9] = assay: Increase in Melting temperature (delta Tm) for Calf thymus DNA on interaction against ligand (mole ratio of 10:1); format: functional; settings: Bos taurus

With CN1CCN(CC(=O)Nc2ccc3c(c2)C(=O)c2ccc(NC(=O)CN4CCN(C)CC4)cc2C3=O)CC1 the ΔTm (Nucleic Acid [1]) was 13.6, the pKa [2] was 9.5 and the ΔTm (Nucleic Acid [3]) was 4.2. It also gave an IC50 (L1210) of 6.5 µM, an IC50 [4] of 4.6 µM and an IC50 [5] of 4.6 µM. It also gave a ΔTm (Nucleic Acid [6]) of 8.2.
For O=C(CCN1CCCCC1CO)Nc1ccc2c(c1)C(=O)c1ccc(NC(=O)CCN3CCCCC3CO)cc1C2=O (centres undefined), the ΔTm (Nucleic Acid [1]) was 14.4, the pKa [2] was 10 and the ΔTm (Nucleic Acid [3]) was 3.8. The IC50 (L1210) was 0.5 µM, the IC50 [4] was 2.8 µM and the IC50 [5] was 3.6 µM. The ΔTm (Nucleic Acid [6]) was 7.9.
For CCN(CC)CC(=O)Nc1ccc2c(c1)C(=O)c1ccc(NC(=O)CN(CC)CC)cc1C2=O, the ΔTm (Nucleic Acid [7]) was > 16.6, the ΔTm (Nucleic Acid [1]) was 13.5 and the pKa [2] was 10. For the same compound, the ΔTm (Nucleic Acid [3]) was 3.7, the ΔTm (Nucleic Acid [8]) was 16.6 and the IC50 (L1210) was 27 µM. For the same compound, the IC50 [4] was 19 µM, the ΔTm (Nucleic Acid [9]) was 13.5 and the IC50 [5] was 18 µM. The ΔTm (Nucleic Acid [6]) was 7.7.
O=C(CCN1CCN(CCO)CC1)Nc1ccc2c(c1)C(=O)c1ccc(NC(=O)CCN3CCN(CCO)CC3)cc1C2=O showed a ΔTm (Nucleic Acid [1]) of 7.2, a pKa [2] of 9.5 and a ΔTm (Nucleic Acid [3]) of 2.9. The IC50 (L1210) was 4.2 µM, the IC50 [4] was 6.6 µM and the IC50 [5] was 19.5 µM. For the same compound, the ΔTm (Nucleic Acid [6]) was 4.6.
For O=C(CCN1CCCCC1)Nc1ccc2c(c1)C(=O)c1ccc(NC(=O)CCN3CCCCC3)cc1C2=O, the ΔTm (Nucleic Acid [7]) was > 14.5, the ΔTm (Nucleic Acid [1]) was > 15.3 and the pKa [2] was 10.4. The ΔTm (Nucleic Acid [3]) was 3.7, the ΔTm (Nucleic Acid [8]) was > 18.9 and the IC50 (L1210) was 0.19 µM. For the same compound, the IC50 [4] was 2 µM, the ΔTm (Nucleic Acid [9]) was > 15.3 and the IC50 [5] was 1.7 µM. The ΔTm (Nucleic Acid [6]) was 7.3.
In the case of O=C(CCN1CCOCC1)Nc1ccc2c(c1)C(=O)c1ccc(NC(=O)CCN3CCOCC3)cc1C2=O, the ΔTm (Nucleic Acid [1]) is reported as 4.9, the pKa [2] is reported as 8 and the IC50 (L1210) is reported as 0.57 µM. The IC50 [4] was 4.2 µM, the IC50 [5] was 1.6 µM and the ΔTm (Nucleic Acid [6]) was 3.
In the case of CCN(CC)CCC(=O)Nc1ccc2c(c1)C(=O)c1ccc(NC(=O)CCN(CC)CC)cc1C2=O, the ΔTm (Nucleic Acid [7]) is reported as > 18.1, the ΔTm (Nucleic Acid [1]) is reported as > 15.5 and the pKa [2] is reported as 10.8. For the same compound, the ΔTm (Nucleic Acid [3]) was 3.7, the ΔTm (Nucleic Acid [8]) was > 20.5 and the IC50 (L1210) was 0.34 µM. The IC50 [4] was 2.7 µM, the ΔTm (Nucleic Acid [9]) was > 15.5 and the IC50 [5] was 2.9 µM. For the same compound, the ΔTm (Nucleic Acid [6]) was 7.7.
With O=C(CCN(CCO)CCO)Nc1ccc2c(c1)C(=O)c1ccc(NC(=O)CCN(CCO)CCO)cc1C2=O the ΔTm (Nucleic Acid [7]) was > 15.7, the ΔTm (Nucleic Acid [1]) was 10.9 and the pKa [2] was 9. The ΔTm (Nucleic Acid [3]) was 3.2, the ΔTm (Nucleic Acid [8]) was 11.7 and the IC50 (L1210) was 4.2 µM. The IC50 [4] was > 100 µM, the ΔTm (Nucleic Acid [9]) was 10.9 and the IC50 [5] was 25.5 µM. The ΔTm (Nucleic Acid [6]) was 6.1.
In the case of O=C(CCN1CCC(CCO)CC1)Nc1ccc2c(c1)C(=O)c1ccc(NC(=O)CCN3CCC(CCO)CC3)cc1C2=O, the ΔTm (Nucleic Acid [1]) is reported as > 15, the pKa [2] is reported as 10 and the ΔTm (Nucleic Acid [3]) is reported as 4.3. For the same compound, the IC50 (L1210) was 2.3 µM, the IC50 [4] was 5.5 µM and the IC50 [5] was 3.95 µM. It also gave a ΔTm (Nucleic Acid [6]) of 8.3.
In the case of O=C(CCN1CCCCC1CCO)Nc1ccc2c(c1)C(=O)c1ccc(NC(=O)CCN3CCCCC3CCO)cc1C2=O (centres undefined), the ΔTm (Nucleic Acid [7]) is reported as > 14.6, the ΔTm (Nucleic Acid [1]) is reported as > 15.3 and the pKa [2] is reported as 10. For the same compound, the ΔTm (Nucleic Acid [3]) was 4.1, the ΔTm (Nucleic Acid [8]) was > 18.5 and the IC50 (L1210) was 0.28 µM. The IC50 [4] was 3.6 µM, the ΔTm (Nucleic Acid [9]) was > 15.3 and the IC50 [5] was 12 µM. For the same compound, the ΔTm (Nucleic Acid [6]) was 9.2.
With O=C1c2c(O)ccc(O)c2C(=O)c2c(NCCNCCO)ccc(NCCNCCO)c21 [MITOXANTRONE] the ΔTm (Nucleic Acid [7]) was > 11.7, the ΔTm (Nucleic Acid [1]) was > 15 and the pKa [2] was 7.4. For the same compound, the ΔTm (Nucleic Acid [8]) was > 26.4, the IC50 (L1210) was 0.002 µM and the IC50 [4] was 0.01 µM. The ΔTm (Nucleic Acid [9]) was > 15 and the ΔTm (Nucleic Acid [6]) was 7.4.
With O=C(CN1CCOCC1)Nc1ccc2c(c1)C(=O)c1ccc(NC(=O)CN3CCOCC3)cc1C2=O the ΔTm (Nucleic Acid [1]) was 0.5, the pKa [2] was 7.4 and the ΔTm (Nucleic Acid [3]) was 0.5. For the same compound, the IC50 (L1210) was > 100 µM, the IC50 [4] was > 100 µM and the IC50 [5] was > 100 µM. The ΔTm (Nucleic Acid [6]) was 0.5.
Work on CN1CCN(CCC(=O)Nc2ccc3c(c2)C(=O)c2ccc(NC(=O)CCN4CCN(C)CC4)cc2C3=O)CC1 yielded a ΔTm (Nucleic Acid [1]) of 9.2, a pKa [2] of 9 and an IC50 (L1210) of 1.7 µM. It also gave an IC50 [4] of 3.1 µM, an IC50 [5] of 1.8 µM and a ΔTm (Nucleic Acid [6]) of 4.4.
With O=C(CN1CCCCC1)Nc1ccc2c(c1)C(=O)c1ccc(NC(=O)CN3CCCCC3)cc1C2=O the ΔTm (Nucleic Acid [7]) was 18.4, the ΔTm (Nucleic Acid [1]) was 14.3 and the pKa [2] was 10. The ΔTm (Nucleic Acid [8]) was 19, the IC50 (L1210) was 76 µM and the IC50 [4] was > 100 µM. The ΔTm (Nucleic Acid [9]) was 14.3, the IC50 [5] was 30 µM and the ΔTm (Nucleic Acid [6]) was 8.2.
